As usually defined, the solubility is the dissolved amount per volume that the medium holds. A word on the IC50: it is the concentration at which inhibition is half-maximal. Broadly, the Km is the substrate concentration at which the rate is half of its maximum. As a reminder, the Vmax is the top rate of the reaction or transport when substrate is in excess.

Here are results for four compounds from ChEMBL document CHEMBL1144665, “Benzyl ether-linked glucuronide derivative of 10-hydroxycamptothecin designed for selective camptothecin-based anticancer therapy” (J Med Chem, 2008).

≈ marks a conversion by molar mass, not a printed value. Some results are limits rather than exact numbers.

Data set [1] is described as follows: Aqueous solubility in phosphate buffer at pH 4.0. Type of data set: physicochemical. The method, boiled down:
(§1)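 Excess solid equilibrated in 100 mM phosphate buffer (pH 4.0 or 7.0) at 25 °C for 24 h. Filtered through 0.2 µm, diluted in mobile phase and quantified by HPLC with fluorescence detection against calibration curves. Single determination.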

A short description of data set [2]: Aqueous solubility in phosphate buffer at pH 7.0. The class given is physicochemical. In outline: as §1
Data set [3] has as its system HepG2. The data set is described as follows: Cytotoxicity against human HepG2 cells assessed as inhibition of [3H]thymidine after 48 hrs. The class given is functional, cell-based. The method, boiled down:
(§2)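 Exponentially growing cells, 5 × 10³/well in RPMI with 10% bovine serum and penicillin/streptomycin, 37 °C, 5% CO₂, exposed to a range of drug concentrations (DMSO final ≤0.5%; vehicle controls). After 48 h, 12 h [³H]thymidine pulse (1 µCi/well); trypsinized cells counted for radioactivity. Triplicate wells, 1–3 experiments; IC50 interpolated from log dose–response curves.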

In data set [4] the test system is COLO 205. The data set is described as follows: Cytotoxicity against human Colo 205 cells assessed as inhibition of [3H]thymidine after 48 hrs. The class given is functional, cell-based. In outline: as §2
In data set [5] the test system is HT-29. The data set is described as follows: Cytotoxicity against human HT29 cells assessed as inhibition of [3H]thymidine after 48 hrs. Type of data set: functional, cell-based. In outline:
as §2

The nature of data set [6]: Cytotoxicity against human H298 cells assessed as inhibition of [3H]thymidine after 48 hrs. Type of data set: functional, cell-based. The method, boiled down: as §2
The next data set deals with Plasma. The data set is described as follows: Stability in 95% human plasma. Type of data set: ADME, cell-free. In outline: (§3)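 Incubated in 95% human plasma at 37 °C up to 6 h. Aliquots neutralized with 12 mM phosphoric acid, extracted three times with ethyl acetate, dried, redissolved in mobile phase, filtered and analysed by reversed-phase HPLC with fluorescence detection.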

A short description of data set [7]: Prodrug hydrolysis by Escherichia coli beta-glucuronidase assessed as release of 10-hydroxycamptothecin at pH 7.0. The following applies: buffer. Type of data set: ADME. Also on record: scale not given: the % may be the effect or the level left. The method, boiled down: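 Substrate incubated with E. coli β-glucuronidase (0.1 µg/mL) in pH 7.0 phosphate buffer at 37 °C. Aliquots taken over time; substrate and released 10-hydroxycamptothecin quantified by fluorescence-detected reversed-phase HPLC. Triplicate determinations.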

Data set [8] relates to Escherichia coli. The data set is described as follows: Activity of Escherichia coli beta-glucuronidase. The method, boiled down: (§4)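 Prodrug at various concentrations incubated with 0.125 µg/mL E. coli β-glucuronidase, pH 7.0, 37 °C, 20 min; stopped with ice-cold MeOH to precipitate protein. Substrate and released 10-hydroxycamptothecin quantified by reversed-phase HPLC with fluorescence detection (ex 397, em 482 nm) against standard calibration curves; Km, Vmax and Vmax/Km derived.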

Data set [9] has as its system Escherichia coli. In words: Ratio of […] of Escherichia coli beta-glucuronidase. In outline:
as §4

The test system of data set [10] is COLO 205. In words: Cytotoxicity against human Colo 205 cells assessed as inhibition of [3H]thymidine in presence of beta-glucuronidase after 48 hrs. The class given is functional, cell-based. In outline:
(§5)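 As the plain [³H]thymidine assay (5 × 10³ cells/well, RPMI/10% serum, 48 h exposure, then 12 h 1 µCi/well pulse, scintillation counting), but β-glucuronidase (5 µg/mL; 1 µg/well) added together with drug. Triplicate wells, 1–3 experiments; IC50 interpolated from log dose–response curves.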

The test system of data set [11] is HepG2. In words: Cytotoxicity against human HepG2 cells assessed as inhibition of [3H]thymidine in presence of beta-glucuronidase after 48 hrs. The class given is functional, cell-based. In outline:
as §5

The test system of data set [12] is HT-29. The data set is described as follows: Cytotoxicity against human HT29 cells assessed as inhibition of [3H]thymidine in presence of beta-glucuronidase after 48 hrs. Type of data set: functional, cell-based. In outline:
as §5

Data set [13] can be described thus: Cytotoxicity against human H298 cells assessed as inhibition of [3H]thymidine in presence of beta-glucuronidase after 48 hrs. Type of data set: functional, cell-based. The method, boiled down: as §5
A short description of data set [14]: Stability in human plasma assessed as degradation after 10 mins. Type of data set: ADME, cell-free. The following applies: read-out: Activity. In outline: as §3

Take `CC[C@@]1(O)C(=O)OCc2c1cc1n(c2=O)Cc2cc3cc(O)ccc3nc2-1` [HYDROXYCAMPTOTHECIN]: the solubility in data set [1] amounted to 13.7 µM (≈ 4.99 µg/mL); in [2] (buffer) it was 137 µM (≈ 49.9 µg/mL). Besides, the IC50 was determined as 5.4 nM in the data set with HepG2 [3], 9.1 nM in the data set on COLO 205 [4], 8.8 nM in the data set with HT-29 [5] and 6.9 nM in [6].
Consider `CC[C@@]1(O)C(=O)OCc2c1cc1n(c2=O)Cc2cc3cc(OCc4ccc(O[C@@H]5O[C@H](C(=O)O)[C@@H](O)[C@H](O)[C@H]5O)c([N+](=O)[O-])c4)ccc3nc2-1`, for which the solubility in data set [1] came to 1100 µM (≈ 761 µg/mL); in data set [2] (phosphate buffer, read-out: Solubility), 2600 µM (≈ 1800 µg/mL). The Stability entry in the data set with Plasma was “Stable”. Further, the IC50 with HepG2 [3] was determined as 56.5 nM; in the data set on COLO 205 [4], 94.2 nM; in the data set with HT-29 [5] it was 97.8 nM; in [6], 91.1 nM; in the data set on COLO 205 [10], 10.2 nM; in the data set on HepG2 [11] it was 6.6 nM. Besides, the half-inhibitory concentration (IC50) in the data set with HT-29 [12] came out at 10 nM; in [13], 11.1 nM. The Activity in data set [7] is over 50%. Also, the Km in the data set with Escherichia coli [8] was found to be 0.18 µM. Besides, the maximal velocity (Vmax) in the data set on Escherichia coli [8] is 2.7 µM/min. Moreover, the Ratio in the data set on Escherichia coli [9] is 15 min⁻¹.
As to `CC[C@@]1(O)C(=O)OCc2c1cc1n(c2=O)Cc2cc3c(NC(=O)OCc4ccc(O[C@@H]5O[C@H](C(=O)O)[C@@H](O)[C@H](O)[C@H]5O)cc4)cccc3nc2-1`, in the data set with Escherichia coli [8], the Km was 30 µM and the Vmax was 0.86 µM/min. Besides, in the data set with Escherichia coli [9], the Ratio is 0.03 min⁻¹.
On to `CC[C@@]1(O)C(=O)OCc2c1cc1n(c2=O)Cc2cc3cc(OC(=O)OCc4ccc(O[C@@H]5O[C@H](C(=O)OC)[C@@H](O)[C@H](O)[C@H]5O)cc4)ccc3nc2-1`, for which the metabolised at 10 min in [14] was 70%.
